# Laboratory results taken from ChEMBL document CHEMBL1152461, “Tetracycline-inducible expression of individual secreted aspartic proteases in Candida albicans allows isoenzyme-specific inhibitor screening” (Antimicrob Agents Chemother, 2008).
# Calls of active or inactive are those of the source. No cut-off for these calls is given here.
# Key:
# [1] = target: Secreted aspartic protease 1 (Candida albicans) (UniProt P0CY26); assay: Inhibition of SAP1-dependent growth in Candida albicans SAP2MS4B expressing SAP1ex4A at 100 uM incubated in YCB-BSA medium
# Secreted aspartic protease 1 (Candida albicans), sequence (P0CY26 whole entry): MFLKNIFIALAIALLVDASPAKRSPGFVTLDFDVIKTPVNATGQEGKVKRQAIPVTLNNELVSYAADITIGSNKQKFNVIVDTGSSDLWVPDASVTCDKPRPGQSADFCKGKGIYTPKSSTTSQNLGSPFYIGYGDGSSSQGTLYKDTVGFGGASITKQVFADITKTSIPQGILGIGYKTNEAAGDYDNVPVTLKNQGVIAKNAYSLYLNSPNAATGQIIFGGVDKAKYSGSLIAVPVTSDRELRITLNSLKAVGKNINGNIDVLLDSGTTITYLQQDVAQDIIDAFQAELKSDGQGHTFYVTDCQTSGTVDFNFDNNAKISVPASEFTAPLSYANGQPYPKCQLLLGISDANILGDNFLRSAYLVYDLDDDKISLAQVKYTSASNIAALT
# Procedure, shortened: (§1)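 Overnight SD-medium (30°C) preculture diluted 1:100 into YCB-BSA (yeast carbon base plus 4 g/liter BSA as sole nitrogen source) adjusted to pH 4.0, with 50 μg/ml doxycycline to induce Tet-promoter SAP expression; incubated 30°C. Pepstatin A 7.3 μM or HIV protease inhibitors 100 μM (0.125% DMSO final); DMSO-only control. Growth followed as OD600 over time.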
# [2] = target: T1, Secreted aspartic protease 9 (Candida albicans) (UniProt O42779); assay: Inhibition of SAP9-dependent growth in Candida albicans SAP2MS4B expressing SAP9deltaC493 at 100 uM incubated in YCB-BSA medium
# T1 sequence (whole entry): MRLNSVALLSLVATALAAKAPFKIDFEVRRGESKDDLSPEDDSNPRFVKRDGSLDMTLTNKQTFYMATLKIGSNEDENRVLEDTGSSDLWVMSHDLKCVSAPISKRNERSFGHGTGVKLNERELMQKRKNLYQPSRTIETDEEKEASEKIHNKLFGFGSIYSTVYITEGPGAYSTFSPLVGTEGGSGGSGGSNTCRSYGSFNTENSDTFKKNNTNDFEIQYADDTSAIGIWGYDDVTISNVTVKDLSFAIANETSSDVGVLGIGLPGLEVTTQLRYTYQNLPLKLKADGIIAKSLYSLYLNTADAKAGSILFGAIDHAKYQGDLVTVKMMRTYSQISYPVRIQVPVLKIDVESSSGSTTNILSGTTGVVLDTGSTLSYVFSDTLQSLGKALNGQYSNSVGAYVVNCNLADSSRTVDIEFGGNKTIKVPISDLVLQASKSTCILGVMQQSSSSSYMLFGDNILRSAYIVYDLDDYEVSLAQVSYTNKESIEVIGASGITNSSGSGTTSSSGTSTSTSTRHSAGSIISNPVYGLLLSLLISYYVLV
# Procedure, shortened: (§2)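 Overnight SD-medium (30°C) preculture diluted 1:100 into YCB-BSA (4 g/liter BSA as sole nitrogen source) adjusted to pH 5.0, with 25 μg/ml doxycycline inducing Tet-promoter SAP expression; incubated 37°C. Pepstatin A 7.3 μM or HIV protease inhibitors 100 μM (0.125% DMSO final); DMSO-only control. OD600 monitored over time.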
# [3] = target: Secreted aspartic protease 8 (Candida albicans) (UniProt O42778); assay: Inhibition of SAP8-dependent growth in Candida albicans SAP2MS4B expressing SAP8ex4A at 100 uM incubated in YCB-BSA medium; procedure, shortened: as §1
# Secreted aspartic protease 8 (Candida albicans), sequence (O42778 whole entry): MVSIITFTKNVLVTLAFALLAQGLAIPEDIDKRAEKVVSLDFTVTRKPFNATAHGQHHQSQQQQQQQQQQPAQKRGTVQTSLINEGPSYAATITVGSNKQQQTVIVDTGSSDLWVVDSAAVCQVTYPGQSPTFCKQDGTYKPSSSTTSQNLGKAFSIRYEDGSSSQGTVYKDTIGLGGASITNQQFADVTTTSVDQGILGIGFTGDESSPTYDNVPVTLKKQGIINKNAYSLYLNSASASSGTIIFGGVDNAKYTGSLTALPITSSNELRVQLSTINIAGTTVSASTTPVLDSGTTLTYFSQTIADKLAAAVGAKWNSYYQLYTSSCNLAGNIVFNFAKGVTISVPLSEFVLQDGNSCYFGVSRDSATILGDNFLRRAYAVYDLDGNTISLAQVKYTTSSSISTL
# [4] = target: Secreted aspartic protease 6 (Candida albicans) (UniProt P43095); assay: Inhibition of SAP6-dependent growth in Candida albicans SAP2MS4B expressing SAP6ex4A at 100 uM incubated in YCB-BSA medium; procedure, shortened: as §2
# Secreted aspartic protease 6 (Candida albicans), sequence (P43095 whole entry): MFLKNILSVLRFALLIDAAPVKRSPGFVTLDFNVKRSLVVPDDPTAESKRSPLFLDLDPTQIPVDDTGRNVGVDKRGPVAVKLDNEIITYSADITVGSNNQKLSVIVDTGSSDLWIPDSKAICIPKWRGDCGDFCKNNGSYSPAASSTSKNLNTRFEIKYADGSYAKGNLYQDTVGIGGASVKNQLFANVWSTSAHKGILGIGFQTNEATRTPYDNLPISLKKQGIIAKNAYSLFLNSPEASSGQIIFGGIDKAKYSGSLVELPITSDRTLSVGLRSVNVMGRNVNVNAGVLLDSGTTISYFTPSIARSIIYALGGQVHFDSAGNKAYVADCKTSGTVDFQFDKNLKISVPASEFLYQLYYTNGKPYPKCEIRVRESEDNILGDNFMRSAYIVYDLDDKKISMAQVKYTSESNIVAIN
# [5] = target: Candidapepsin-4 (Candida albicans (strain WO-1) (Yeast)) (UniProt P43093); assay: Inhibition of SAP4-dependent growth in Candida albicans SAP2MS4B expressing SAP4ex4A at 100 uM incubated in YCB-BSA medium; procedure, shortened: as §2
# Candidapepsin-4 (Candida albicans (strain WO-1) (Yeast)), sequence (P43093 whole entry): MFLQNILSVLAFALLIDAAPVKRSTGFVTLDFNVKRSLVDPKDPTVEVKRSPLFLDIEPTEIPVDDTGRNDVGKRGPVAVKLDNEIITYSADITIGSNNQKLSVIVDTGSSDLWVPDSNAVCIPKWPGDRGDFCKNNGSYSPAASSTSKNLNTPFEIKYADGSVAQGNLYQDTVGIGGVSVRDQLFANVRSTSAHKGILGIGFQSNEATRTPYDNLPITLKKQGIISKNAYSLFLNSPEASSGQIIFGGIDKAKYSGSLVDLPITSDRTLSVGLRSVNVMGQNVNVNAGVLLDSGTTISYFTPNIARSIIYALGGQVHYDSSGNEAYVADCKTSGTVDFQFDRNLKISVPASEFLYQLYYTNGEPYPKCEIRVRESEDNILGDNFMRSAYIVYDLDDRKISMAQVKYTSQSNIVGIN
# [6] = target: T2, Secreted aspartic protease 5 (Candida albicans (strain SC5314 / ATCC MYA-2876) (Yeast)) (UniProt P43094); assay: Inhibition of SAP5-dependent growth in Candida albicans SAP2MS4B expressing SAP5ex4A at 100 uM incubated in YCB-BSA medium; procedure, shortened: as §2
# T2 sequence (whole entry): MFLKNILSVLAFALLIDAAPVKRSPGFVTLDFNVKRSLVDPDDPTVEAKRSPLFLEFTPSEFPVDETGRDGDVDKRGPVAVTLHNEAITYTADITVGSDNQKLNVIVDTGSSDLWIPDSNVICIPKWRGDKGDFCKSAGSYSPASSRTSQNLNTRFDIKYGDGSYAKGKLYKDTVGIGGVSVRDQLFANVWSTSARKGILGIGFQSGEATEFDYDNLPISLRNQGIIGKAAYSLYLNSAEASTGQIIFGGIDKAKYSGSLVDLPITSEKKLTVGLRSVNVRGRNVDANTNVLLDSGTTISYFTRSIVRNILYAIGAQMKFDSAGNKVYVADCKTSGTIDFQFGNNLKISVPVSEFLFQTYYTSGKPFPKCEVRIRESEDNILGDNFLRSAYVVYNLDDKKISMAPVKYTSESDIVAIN
# [7] = target: Secreted aspartic protease 1 (Candida albicans) (UniProt P0CY26); assay: Inhibition of SAP1-dependent growth in Candida albicans SAP2MS4B expressing SAP1ex4A at 7.3 uM incubated in YCB-BSA medium; procedure, shortened: as §1
# [8] = target: T1, Secreted aspartic protease 9 (Candida albicans); assay: Inhibition of SAP9-dependent growth in Candida albicans SAP2MS4B expressing SAP9deltaC493 at 7.3 uM incubated in YCB-BSA medium; procedure, shortened: as §2
# [9] = target: Secreted aspartic protease 6 (Candida albicans) (UniProt P43095); assay: Inhibition of SAP6-dependent growth in Candida albicans SAP2MS4B expressing SAP6ex4A at 7.3 uM incubated in YCB-BSA medium; procedure, shortened: as §2
# [10] = target: T2, Secreted aspartic protease 5 (Candida albicans (strain SC5314 / ATCC MYA-2876) (Yeast)); assay: Inhibition of SAP5-dependent growth in Candida albicans SAP2MS4B expressing SAP5ex4A at 7.3 uM incubated in YCB-BSA medium; procedure, shortened: as §2
# [11] = target: Secreted aspartic protease 8 (Candida albicans) (UniProt O42778); assay: Inhibition of SAP8-dependent growth in Candida albicans SAP2MS4B expressing SAP8ex4A at 7.3 uM incubated in YCB-BSA medium; procedure, shortened: as §1
# [12] = target: Candidapepsin-4 (Candida albicans (strain WO-1) (Yeast)) (UniProt P43093); assay: Inhibition of SAP4-dependent growth in Candida albicans SAP2MS4B expressing SAP4ex4A at 7.3 uM incubated in YCB-BSA medium; procedure, shortened: as §2
# [13] = target: Secreted aspartic protease 3 (Candida albicans) (UniProt P0CY28); assay: Inhibition of SAP3-dependent growth in Candida albicans SAP2MS4B expressing SAP3ex4A at 7.3 uM incubated in YCB-BSA medium; procedure, shortened: as §1
# Secreted aspartic protease 3 (Candida albicans), sequence (P0CY28 whole entry): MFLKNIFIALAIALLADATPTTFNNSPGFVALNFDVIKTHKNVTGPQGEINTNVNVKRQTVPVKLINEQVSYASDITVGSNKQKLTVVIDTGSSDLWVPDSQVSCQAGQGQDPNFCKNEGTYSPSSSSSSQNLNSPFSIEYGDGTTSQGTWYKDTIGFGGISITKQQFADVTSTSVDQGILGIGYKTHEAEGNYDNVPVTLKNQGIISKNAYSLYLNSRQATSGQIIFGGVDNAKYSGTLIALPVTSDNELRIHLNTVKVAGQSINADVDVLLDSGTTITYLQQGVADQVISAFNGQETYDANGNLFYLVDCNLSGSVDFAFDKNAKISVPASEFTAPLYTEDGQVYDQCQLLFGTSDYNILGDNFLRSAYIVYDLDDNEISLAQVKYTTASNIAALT
# [14] = target: Secreted aspartic protease 2 (Candida albicans) (UniProt P0CS83); assay: Inhibition of SAP2-dependent growth in Candida albicans SAP2MS4B expressing SAP2ex4A at 100 uM incubated in YCB-BSA medium; procedure, shortened: as §1
# Secreted aspartic protease 2 (Candida albicans), sequence (P0CS83 57-398 limits assumed): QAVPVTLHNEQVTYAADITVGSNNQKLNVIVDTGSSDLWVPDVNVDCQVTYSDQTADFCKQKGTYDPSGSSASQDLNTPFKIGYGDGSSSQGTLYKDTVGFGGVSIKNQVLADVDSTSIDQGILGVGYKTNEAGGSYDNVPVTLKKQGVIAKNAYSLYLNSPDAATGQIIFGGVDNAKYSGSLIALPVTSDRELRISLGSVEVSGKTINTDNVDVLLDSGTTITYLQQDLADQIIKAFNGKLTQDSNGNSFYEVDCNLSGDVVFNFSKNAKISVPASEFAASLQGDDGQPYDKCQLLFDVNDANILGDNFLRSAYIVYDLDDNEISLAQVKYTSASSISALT
# [15] = target: Secreted aspartic protease 3 (Candida albicans) (UniProt P0CY28); assay: Inhibition of SAP3-dependent growth in Candida albicans SAP2MS4B expressing SAP3ex4A at 100 uM incubated in YCB-BSA medium; procedure, shortened: as §1
Activity [1],Activity [2],Activity [3],Activity [4],Activity [5],Activity [6],Activity [14],Activity [15],SMILES,Activity [7],Activity [8],Activity [9],Activity [10],Activity [11],Activity [12],Activity [13]
Active,inactive,inactive,inactive,inactive,inactive,,,CC(C)(C)NC(=O)[C@@H]1C[C@@H]2CCCC[C@@H]2CN1C[C@@H](O)[C@H](Cc1ccccc1)NC(=O)[C@H](CC(N)=O)NC(=O)c1ccc2ccccc2n1,,,,,,,
,,,,,,,,CC(C)CC(=O)N[C@H](C(=O)N[C@H](C(=O)N[C@@H](CC(C)C)[C@@H](O)CC(=O)N[C@@H](C)C(=O)N[C@@H](CC(C)C)[C@@H](O)CC(=O)O)C(C)C)C(C)C,Active,Active,Active,Active,Active,Active,Active
Active,inactive,inactive,inactive,inactive,inactive,Active,Active,CC(C)c1nc(CN(C)C(=O)N[C@H](C(=O)N[C@@H](Cc2ccccc2)C[C@H](O)[C@H](Cc2ccccc2)NC(=O)OCc2cncs2)C(C)C)cs1,,,,,,,
